Bioassay records as filed in PubChem BioAssay.
The list is not random: actives were taken first. Their share in the collection is about 2.3%.
TPT1 inhibitor: blocks Candida albicans tRNA 2'-phosphotransferase; actives 0.81% (n = 300,000); inhibition, % at 5 µM; recombinant caTPT1, FP RNA substrate dephosphorylation; AID 1962;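 active means inhibition above the mean of all tested compounds plus 3 SD, set per screening campaign, cut at about 24% in these data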;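 further: plate controls were DMSO alone for no effect and ferristatin control at 100 nM for full effect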
CRFBP-R2 agonist: agonists of human CRF-binding protein/CRF-R2 receptor complex. activation, % at 13.2 µM. AID 588473. HEK293 CRF-R2/CRF-BP, calcium dye fluorescence (FLIPR); percent of saturating CRF peptide response. actives 0.46% (n = 350,000);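 active means activation of at least 50%, plus an integration ratio under a set limit after plate pattern correction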;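 further: plate controls were neutral control wells without compound for no effect and CRF at EC100 for full effect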
Rpn11 block: Rpn11 (human) deubiquitinase inhibition; human 26S proteasome, Ub4-pepOG fluorescence polarization; 20S core pre-blocked with epoxomicin; calls only at 20 µM; O00487; AID 588493; actives 0.59% (n = 360,000);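 active means inhibition at 20 µM, scaled to each plate's controls, above about 33%, limit read from the data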
HNF4A DNA FP: change in binding of human HNF4 alpha to DNA. P41235. HNF4a-FITC DNA binding, fluorescence polarization, 1 h. activity change, % at 10 µM. actives 0.3% (n = 360,000). AID 1224865; in the data active means activity change above about 30%, passing the limit was not always enough
Target sequence (P41235 whole entry, looked up): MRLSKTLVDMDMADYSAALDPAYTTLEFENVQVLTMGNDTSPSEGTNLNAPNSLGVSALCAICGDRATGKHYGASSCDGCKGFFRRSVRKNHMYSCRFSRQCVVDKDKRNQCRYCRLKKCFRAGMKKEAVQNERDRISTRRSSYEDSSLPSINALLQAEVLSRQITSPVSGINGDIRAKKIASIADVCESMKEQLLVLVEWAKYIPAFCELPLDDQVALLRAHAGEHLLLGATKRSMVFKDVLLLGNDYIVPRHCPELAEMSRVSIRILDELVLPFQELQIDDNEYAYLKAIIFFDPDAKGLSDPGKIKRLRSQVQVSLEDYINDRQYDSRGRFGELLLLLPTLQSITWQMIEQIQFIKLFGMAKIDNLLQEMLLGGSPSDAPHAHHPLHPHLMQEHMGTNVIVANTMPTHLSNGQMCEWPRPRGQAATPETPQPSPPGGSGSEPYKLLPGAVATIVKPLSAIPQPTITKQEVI
CRFR2-BP antag: antagonists of CRF-binding protein/CRF-R2 receptor complex; actives 0.59% (n = 350,000); inhibition, % at 11.8 µM; HEK293 CRF-R2/CRF-BP, CRF-induced calcium fluorescence;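 active means inhibition of the ligand-induced calcium signal above about 50% at the single tested concentration, limit read from the data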
CSN deneddyl inh: inhibitors of human CSN-mediated cullin deneddylation; Q92905; Purified CSN, SCF-Nedd8-OG deneddylation, fluorescence polarization; inhibition, % at 12.5 µM; actives 0.38% (n = 360,000); AID 651999;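 active means pattern-corrected inhibition above about 35%, with an unprinted fluorescence ratio check between 0.5 and 1.5, limit read from the data, passing the limit was not always enough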;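 further: 0% = enzyme with substrate and 100% = substrate without enzyme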
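Material: purified human Csn5 enzyme expressed in HEK293T cells / Medium: Tris buffer pH 7.5, NaCl, DTT, Tween-20, trehalose, ovalbumin / Compound dosing: 12.5 µM single point / Schedule: 90 min incubation of compound, enzyme and substrate at room temperature / Signal: fluorescence polarization of the substrate / Control set: no-enzyme wells high, enzyme-with-substrate wells low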
TPT1 inh confirm: TPT1 (C. albicans) inhibition, confirmation; shares compounds with TPT1 inhibitor; recombinant caTPT1, fluorescence polarization, RNase T1 coupled; inhibition, % at 5 µM; actives 74% (n = 2,400);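 active means inhibition above the primary screen limit, the mean inhibition of all tested compounds plus 3 SD, cut at about 25% in these data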
RNase T1 counter: blocks Aspergillus oryzae RNase T1, a TPT1 counter-screen; shares compounds with TPT1 inhibitor; RNase T1 cleavage, fluorescence polarization, 1536-well; inhibition, % at 5 µM; actives 83% (n = 2,400); AID 2153;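 active means inhibition above the solvent-only control well mean plus 3 SD, limit set per screening run, cut at about 23% in these data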;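 further: plate controls were DMSO wells with enzyme for no effect and wells without RNase T1 for full effect; inhibitors block cleavage so intact labeled substrate keeps polarization high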
* marks the source's active call; other numbers are inactive results; i = inactive; . = no result given; + = active, no number.

SMILES | TPT1 inhibitor | CRFBP-R2 agonist | Rpn11 block | HNF4A DNA FP | CRFR2-BP antag | CSN deneddyl inh | TPT1 inh confirm | RNase T1 counter
CCO/C=C1/C(=O)N(C)C(=O)c2cc(OC)ccc21 | 38.6* | 0.1 | i | -1.7 | 6.9 | -1.5 | 54.9* | 66.2*
COc1ccc(/C=C/C(=O)c2c(O)cc(C)oc2=O)c(OC)c1 | 133.7* | 2.1 | + | 5.7 | -18.8 | 3.4 | 53.5* | 74.8*
NC(=O)c1cc[n+](CC2=C(C(=O)O)N3C(=O)[C@@H](NC(=O)C(c4ccccc4)S(=O)(=O)[O-])[C@H]3SC2)cc1 (stereo partly specified) | 40.6* | 5.6 | i | -78.3 | -6.2 | 17.0 | 38.6* | 8.6
Cc1cc(=O)oc2cc(OCC(=O)NCc3ccccn3)ccc12 | -2.3 | 0.2 | i | 1.7 | -2.3 | 1.0 | . | .
Cc1ccc2nc(N(CCCN(C)C)C(=O)c3ccc(S(=O)(=O)N4CCc5ccccc5C4)cc3)sc2c1 | -0.5 | 7.1 | i | -1.3 | -78.4 | 4.7 | . | .
CCOC(=O)c1ccc2c(c1)C(=O)N(C1CCCCC1)C2=O | -2.1 | -0.3 | i | -2.7 | -16.2 | -6.6 | . | .
CCN(CC)c1ccc(C=C(c2nnnn2-c2ccccc2)c2nnnn2-c2ccccc2)cc1 | 68.9* | 44.3 | . | 29.6 | -74.1 | 21.8 | 93.8* | 104.2*
O=[N+]([O-])C(/C=C(\Cl)[N+](=O)[O-])=C1N(Cc2ccc(Cl)nc2)CCN1Cc1ccc(Cl)nc1 | 40.4* | 0.9 | i | 0.2 | 22.1 | 7.1 | 50.7* | 70.4*
COc1ccc(CN2CCCC(C(=O)N(C)Cc3ccccc3)C2)cc1OC (stereo unspecified) | -1.9 | 1.6 | i | -8.1 | -3.1 | 1.9 | . | .
NS(=O)(=O)c1ccc(-c2ccc(/C=C3\NC(=S)NC3=O)o2)cc1 | 45.5* | -0.2 | i | 36.0* | 5.6 | -1.4 | 70.0* | 79.7*
N=c1oc2cc(O)ccc2cc1C(=O)Nc1nc2ccccc2s1 | 65.3* | 40.1 | . | 30.7 | -13.8 | 40.8 | 69.9* | 74.6*
O=C(CCCN1C(=O)/C(=C/c2ccccc2Cl)SC1=S)NNC(=O)c1ccc(Cl)cc1 | 1.7 | 4.7 | i | 15.0 | -9.9 | 4.4 | . | .
O=C(O)CC/C(=N\Nc1ccc([N+](=O)[O-])cc1S(=O)(=O)N1CCOCC1)c1cccs1 | 29.0* | 3.0 | i | -1.3 | -0.6 | 9.7 | 40.9* | 52.1*
CC1CCN(C(=O)c2ccccc2NC(=O)c2cccs2)CC1 | 1.3 | -1.1 | i | 0.1 | -12.1 | -4.8 | . | .
Cc1cc(/C=C2/C(=N)N3C(c4ccccc4)=CSC3=NC2=O)c(C)n1-c1ccccc1 | 24.5* | 3.3 | i | 11.3 | 20.7 | 15.5 | 18.1 | 27.4*
CCOc1ccc(NC(=S)N2CCCN(Cc3cccc(Cl)c3)C2)cc1 | -1.2 | 1.7 | i | -1.5 | -9.3 | -2.2 | . | .
CCOC(=O)c1c(NC(=O)c2nn(CC)cc2Br)c(C#N)nn1-c1ccccc1 | 12.8 | 1.0 | i | 1.9 | 21.0 | 1.8 | . | .
COc1ccccc1-c1ccc(/C=C2/C=C(CC(C)C)OC2=O)o1 | 23.4 | -0.1 | i | 11.7 | 19.0 | 4.0 | . | .
COc1cc(OC)cc(C(C(=O)NCc2ccccc2)N(Cc2ccco2)C(=O)c2ccno2)c1 (stereo unspecified) | 41.9* | -2.2 | i | 10.8 | -18.3 | 16.6 | 16.0 | 25.0*
CCOC(=O)N1CCN(S(=O)(=O)c2ccc(C(=O)Nc3sc4c(c3C(=O)OC)CCN(C)C4)cc2)CC1 | -1.6 | 7.0 | i | 6.8 | 11.8 | -1.2 | . | .
COc1cccc(-c2nc3ccc(O)cc3c(=O)o2)c1 | 2.7 | -2.1 | i | -2.2 | 10.4 | 7.1 | . | .
COc1cc(/C=C2/C(=N)N3C(=NC2=O)SN=C3S(C)(=O)=O)ccc1OS(=O)(=O)c1ccccc1 | 27.9* | . | . | . | . | . | 15.9 | 23.2*
COc1ccc([C@H]2CC(=O)C=C(c3ccc(C)c4ccccc34)C2)cc1 | . | -0.3 | i | 5.3 | -2.6 | -4.3 | . | .
O=C(CCCn1c(=O)[nH]c2ccsc2c1=O)N1CCN(Cc2ccc3c(c2)OCO3)CC1 | -2.9 | -2.2 | i | 1.3 | 35.3 | 2.5 | . | .
CCOc1ccc(N2C(=O)CS/C2=C(\C(Cl)=C(Cl)Cl)[N+](=O)[O-])cc1 | 54.1* | -1.1 | + | 35.3* | -7.6 | 13.9 | 58.0* | 69.6*
NS(=O)(=O)c1ccc(NC(=O)C2(c3ccccc3)CCCC2)cc1 | -2.2 | 0.8 | i | -2.2 | -4.4 | -5.2 | . | .
